Test results published in ChEMBL document CHEMBL4665656, “Toxicity, bioactivity, release of HS in vivo and pharmaco-kinetics of HS-donors with thiophosphamide structure” (Eur J Med Chem, 2019).
Activity calls are given as the source filed them. The calls are words filed in the database; no cut-off is given here.

Key:
[1] = Toxicity in Wistar rat assessed as damaged glomeruli, marked gaps and swollen proximal convoluted tubules at 0.01 mmol/kg, ip administered for 14 days; type: organism-based; conditions: in vivo, 336 h, time 14 day
How it was run: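 Wistar rats (6/group) dosed ip daily for 14 days with compound in 10% DMSO; vehicle controls received 10% DMSO. Liver, kidney and spleen were fixed in 4% glutaraldehyde, sectioned, H-E stained and examined microscopically.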

[2] = Cytotoxicity against rat H9C2 cells assessed as cell viability at 100 uM measured after 24 hrs by MTT assay; type: cell-based; conditions: read-out: Activity
MCF7 = experiment: Cytotoxicity in human MCF-7 cells assessed as growth inhibition incubated for 24 hrs by MTT assay; type: functional, cell-based; conditions: MCF7, 24 h
How it was run: (§1)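 Cells were grown in RPMI 1640 with 10% FBS at 37 °C and 10% CO2, seeded at 6×10^3 cells/well. Exposure was 24 h, with viability by MTT, in triplicate cultures. IC50 was reported as mean ± SD.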

[3] = Induction of H2S generation assessed as half life at 150 uM incubated at 37 degC and pH 8 by fluorescence spectrophotometry; type: functional
How it was run: (§2)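 Donor at 150 µM final, mixed with 200 µM sulfonyl-azide fluorescent probe in buffer/acetonitrile (1:9) at set pH. Cuvette held in a water bath at 22 °C or 37 °C, with fluorescence read three times at intervals. H2S was quantified from a Na2S standard curve (0–200 µM, probe 200 µM).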

[4] = Toxicity in zebra fish assessed as decrease in survival rate at <=20 uM measured after 120 hpf by microscopic analysis relative control; set-up: species or system Danio rerio; conditions: zebrafish
How it was run: (§3)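 Wild-type AB zebrafish embryos were checked at 4 hpf, and normally developed ones were used. There were 100 embryos per group, split into three replicates, one per well in 200 µL solution under sealing film. Mortality was recorded at 24–168 hpf. Vehicle control was DMF diluted 1:1000. Values are mean ±SD of three independent experiments.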

[5] = Drug metabolism in Wistar rat liver homogenate assessed as metabolite 3b retention time incubated for 36 hrs by LC-MS analysis; type: ADME, tissue-based; conditions: tissue homogenate
[6] = Acute toxicity in juvenile zebrafish assessed as decrease in locomotor activity measured as swimming distance at 10 uM measured at 144 hpf; set-up: species or system Danio rerio; conditions: in vivo, dose […]
How it was run: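 Wild-type AB zebrafish bred at 28 °C on a 14 h/10 h light cycle; normally developing embryos were selected at 4 hpf. Total swimming distance of juveniles was recorded over 5 min under visible light. DMF (1:1000) was the vehicle control, n = 100, three independent experiments, mean ± SD.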

RAW264.7 = experiment: Anti-inflammatory activity in mouse RAW264.7 cells assessed as inhibition of LPS-induced NO production preincubated for 4 hr followed by LPS addition and measured after 24 hrs relative to control; type: functional, cell-based; conditions: dose 100.0 µM, time 28.0 hrs
How it was run: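 RAW264.7 cells exposed to LPS 1 µg/mL with compound (20 and 100 µM) for 24 h. Nitrite in medium measured by Griess reagent, […], against a sodium nitrite standard curve (0–100 µM). Four parallel groups, mean ± SD.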

[7] = Induction of H2S generation assessed as Cmax at 150 uM incubated at 22 degC and pH 5 by fluorescence spectrophotometry; type: functional; how it was run: as §2
HT-29 = experiment: Cytotoxicity in human HT-29 cells assessed as growth inhibition incubated for 24 hrs by MTT assay; type: functional, cell-based; conditions: HT-29, 24 h; how it was run: as §1
[8] = Induction of H2S generation assessed as Cmax at 150 uM incubated at 22 degC and pH 7.4 by fluorescence spectrophotometry; type: functional; how it was run: as §2
[9] = Induction of H2S generation assessed as half life at 150 uM incubated at 22 degC and pH 7.4 by fluorescence spectrophotometry; type: functional; how it was run: as §2
[10] = Induction of H2S generation assessed as Cmax at 150 uM incubated at 22 degC and pH 8 by fluorescence spectrophotometry; type: functional; how it was run: as §2
[11] = Toxicity in zebra fish embryo assessed as decrease in spontaneous movement at 5 uM measured after 24 hpf by microscopic analysis; set-up: species or system Danio rerio; conditions: zebrafish
How it was run: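 Normal AB embryos were exposed to compound or DMF vehicle (1:1000) from 4 to 24 hpf. Ten embryos per group were chosen at random. Spontaneous movement was recorded for 5 min under a stereoscopic dissecting microscope and expressed as frequency per min. Values are mean ±SD of three independent experiments.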

[12] = Induction of H2S generation assessed as half life at 150 uM incubated at 22 degC and pH 1.2 by fluorescence spectrophotometry; type: functional; how it was run: as §2
H9c2 [13] = experiment: Cardioprotective activity against H2O2- induced toxicity in rat H9c2 cells assessed as increase in survival rate at 50 uM incubated for 8 hrs co-treated with 200 uM H2O2 measured after 24 hrs by MTT assay relative to control; type: functional
How it was run: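 H9c2 cardiomyocytes injured with H2O2 (50, 200 or 400 µM) for 8 h together with compound (10–100 µM). Survival rate measured against the H2O2 model group. Six independent experiments, mean ± sd.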

[14] = Toxicity in zebra fish assessed as survival rate at 0.5 uM measured after 120 hpf by microscopic analysis; set-up: species or system Danio rerio; conditions: zebrafish; how it was run: as §3
WI-38 = experiment: Cytotoxicity in human W138 cells assessed as growth inhibition incubated for 24 hrs by MTT assay; type: cell-based; conditions: WI-38, 24 h; how it was run: as §1
[15] = Induction of H2S generation assessed as half life at 150 uM incubated at 22 degC and pH 8 by fluorescence spectrophotometry; type: functional; how it was run: as §2
A549 = experiment: Cytotoxicity in human A549 cells assessed as growth inhibition incubated for 24 hrs by MTT assay; type: functional, cell-based; conditions: A549, 24 h; how it was run: as §1
[16] = Toxicity in zebra fish assessed as hatching rate at 0.5 uM measured after 120 hpf by microscopic analysis; set-up: species or system Danio rerio; conditions: zebrafish
[17] = Toxicity in Wistar rat assessed as effect on RBC level at 0.01 mmol/kg, ip, administered daily for 14 days (reference value: […]); conditions: in vivo, 336 h, time 14 day
[18] = Induction of H2S generation assessed as Cmax at 150 uM incubated at 22 degC and pH 1.2 by fluorescence spectrophotometry; type: functional; how it was run: as §2
H9c2 [19] = experiment: Cardioprotective activity against H2O2- induced toxicity in rat H9c2 cells assessed as effect on cell morphology at 50 uM incubated for 8 hrs co-treated with 50 uM H2O2 measured after 24 hrs […]; type: functional, cell-based
How it was run: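 H9c2 cells in 24-well plates treated with H2O2 (50, 200 or 400 µM) for 8 h plus compound 50 µM, 24 h total. Cells were stained with Giemsa for 30 min and morphology examined by microscopy.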

HepG2 = experiment: Cytotoxicity in human HePG2 cells assessed as growth inhibition incubated for 24 hrs by MTT assay; type: functional, cell-based; conditions: HepG2, 24 h; how it was run: as §1
[20] = Induction of H2S generation assessed as Cmax at 150 uM incubated at 37 degC and pH 1.2 by fluorescence spectrophotometry; type: functional; how it was run: as §2
[21] = Toxicity in Wistar rat assessed as effect on hemoglobin level at 0.01 mmol/kg, ip, administered daily for 14 days (reference value: 98 g/l); conditions: in vivo, 336 h, time 14 day
[22] = Toxicity in Wistar rat assessed as effect on WBC level at 0.01 mmol/kg, ip, administered daily for 14 days (reference value: 5.82 10^9/L); conditions: in vivo, 336 h, time 14 day
[23] = Induction of H2S generation assessed as half life at 150 uM incubated at 22 degC and pH 5 by fluorescence spectrophotometry; type: functional; how it was run: as §2

SMILES	Activity [1]	viability at 24 h, 100 µM [2] [%]	IC50 (MCF7) [µM]	T1/2 [3] [min]	Activity [4] [%]	Retention_time [5] [min]	Activity [6] [mm]	Activity (RAW264.7)	Cmax [7] [µM]	IC50 (HT-29) [µM]	Cmax [8] [µM]	T1/2 [9] [min]	Cmax [10] [µM]	Activity [11]	T1/2 [12] [min]	Activity (H9c2 [13]) [%]	Activity [14]	IC50 (WI-38) [µM]	T1/2 [15] [min]	IC50 (A549) [µM]	further results
S=P1(c2ccccc2)NCCCO1 (stereo not drawn)	Toxic	> 90	752	34.9	50	8.63	257	Dose-dependent effect	24.9	1050	25.1	36.8	25.6	Toxic	35	13.9	Non-Toxic	720	35.1	886	Activity [16]: Non-Toxic; Activity [17]: 8.42 10^12/L; Cmax [18]: 25 µM; Activity (H9c2 [19]): Active; IC50 (HepG2): 629 µM; Cmax [20]: 34.8 µM; Activity [21]: 190 g/L; Activity [22]: 3.23 10^9/L; T1/2 [23]: 34.1 min
O=C([O-])[C@H](Cc1cc2ccccc2[nH]1)NP([O-])(=S)c1ccccc1.[Li+].[Li+] (stereo partly drawn)	Toxic	> 90	838	7.85	50	7.9	216	Dose-dependent effect	117	742	117	6.97	118	Toxic	2.97	30.1	Non-Toxic	724	8.54	433	Activity [16]: Non-Toxic; Activity [17]: 5.98 10^12/L; Cmax [18]: 118 µM; Activity (H9c2 [19]): Active; IC50 (HepG2): 315 µM; Cmax [20]: 124 µM; Activity [21]: 168 g/L; Activity [22]: 4.01 10^9/L; T1/2 [23]: 3.53 min
